Test results from ChEMBL document CHEMBL3864121, “Development of ebsulfur analogues as potent antibacterials against methicillin-resistant Staphylococcus aureus” (Bioorg Med Chem, 2016).
Values after ≈ are worked out from the molar mass of the structure shown. Active and inactive are the calls of the source. The calls are words filed in the database; no cut-off is given here.

Legend:
Staphylococcus aureus [1] = assay: Antibacterial activity against methicillin-resistant Staphylococcus aureus NRS77 measured after overnight incubation by broth double-dilution method; assay type: functional
How it was run: (§1)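 MIC by broth double-dilution in liquid Mueller-Hinton medium. Values are reported in µg/mL.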

Staphylococcus aureus [2] = assay: Antibacterial activity against methicillin-resistant Staphylococcus aureus S17 measured after overnight incubation by broth double-dilution method; assay type: functional; how it was run: as §1
Listeria monocytogenes = assay: Antibacterial activity against Listeria monocytogenes ATCC 19115 measured after overnight incubation by broth double-dilution method; assay type: functional
How it was run: (§2)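 MIC by broth double-dilution in Mueller-Hinton medium. Re-testing at the time-kill inoculum used 1×10^6 CFU/mL.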

Staphylococcus aureus [3] = assay: Antibacterial activity against methicillin-resistant Staphylococcus aureus S22 measured after overnight incubation by broth double-dilution method; assay type: functional; how it was run: as §1
Enterococcus faecium = assay: Antibacterial activity against Enterococcus faecium BM4105-RF measured after overnight incubation by broth double-dilution method; assay type: functional; how it was run: as §1
Staphylococcus aureus [4] = assay: Antibiofilm activity against methicillin-sensitive Staphylococcus aureus ATCC 6538 assessed as reduction of biofilm at […] measured after 24 hrs by crystal violet staining based method relative to control; assay type: functional; set-up: scale not given: the % may be the effect or the level left
Staphylococcus aureus [5] = assay: Antibacterial activity against methicillin-resistant Staphylococcus aureus NRS4 measured after overnight incubation by broth double-dilution method; assay type: functional; how it was run: as §1
Staphylococcus aureus [6] = assay: Antibacterial activity against methicillin-resistant Staphylococcus aureus C19 measured after overnight incubation by broth double-dilution method; assay type: functional; how it was run: as §1
Staphylococcus aureus [7] = assay: Antibacterial activity against methicillin-resistant Staphylococcus aureus ATCC 33591 measured after overnight incubation by broth double-dilution method; assay type: functional; how it was run: as §1
Staphylococcus aureus [8] = assay: Antibacterial activity against methicillin-resistant Staphylococcus aureus G12 measured after overnight incubation by broth double-dilution method; assay type: functional; how it was run: as §1
[9] = Cytotoxicity against HEK293 cells assessed as cell death at […] measured after 24 hrs by resazurin dye-based fluorescence analysis relative to untreated control; assay type: toxicity; conditions: human, hek293, 24 h
[10] = test system: Staphylococcus epidermidis; assay: Antibacterial activity against Staphylococcus epidermidis ATCC 35984 measured after overnight incubation by broth double-dilution method; assay type: functional; conditions: RP62A; how it was run: as §2
Staphylococcus aureus [11] = assay: Antibacterial activity against methicillin-resistant Staphylococcus aureus C16 measured after overnight incubation by broth double-dilution method; assay type: functional; how it was run: as §1
Staphylococcus aureus [12] = assay: Antibacterial activity against methicillin-resistant Staphylococcus aureus NRS51 measured after overnight incubation by broth double-dilution method; assay type: functional; how it was run: as §1
Staphylococcus aureus [13] = assay: Antibacterial activity against methicillin-resistant Staphylococcus aureus G6 measured after overnight incubation by broth double-dilution method; assay type: functional; how it was run: as §1
Staphylococcus aureus [14] = assay: Antibacterial activity against methicillin-resistant Staphylococcus aureus USA300 measured after overnight incubation by broth double-dilution method; assay type: functional; how it was run: as §1
Staphylococcus aureus [15] = assay: Antibacterial activity against methicillin-resistant Staphylococcus aureus USA200 measured after overnight incubation by broth double-dilution method; assay type: functional; how it was run: as §1
Staphylococcus aureus [16] = assay: Antibacterial activity against methicillin-sensitive Staphylococcus aureus ATCC 6538 measured after overnight incubation by broth double-dilution method; assay type: functional; how it was run: as §1
Staphylococcus aureus [17] = assay: Antibacterial activity against methicillin-sensitive Staphylococcus aureus ATCC 29213 measured after overnight incubation by broth double-dilution method; assay type: functional; how it was run: as §1
Staphylococcus aureus [18] = assay: Antibacterial activity against methicillin-resistant Staphylococcus aureus G14 measured after overnight incubation by broth double-dilution method; assay type: functional; how it was run: as §1
Staphylococcus aureus [19] = assay: Antibacterial activity against methicillin-resistant Staphylococcus aureus USA600 measured after overnight incubation by broth double-dilution method; assay type: functional; how it was run: as §1
[20] = test system: Mycolicibacterium smegmatis; assay: Antibacterial activity against Mycobacterium smegmatis MC2-155 measured after overnight incubation by broth double-dilution method; assay type: functional; conditions: str. MC2 155; how it was run: as §1
Staphylococcus aureus [21] = assay: Antibacterial activity against methicillin-resistant Staphylococcus aureus C14 measured after overnight incubation by broth double-dilution method; assay type: functional; how it was run: as §1
Enterococcus = assay: Antibacterial activity against Vancomycin-resistant Enterococcus measured after overnight incubation by broth double-dilution method; assay type: functional; how it was run: as §1
[22] = test system: Staphylococcus epidermidis; assay: Antibiofilm activity against Staphylococcus epidermidis ATCC 35984 assessed as reduction of biofilm at […] ug/ml measured after 24 hrs by crystal violet staining based method relative to control; assay type: functional, RP62A; set-up: scale not given: the % may be the effect or the level left
Staphylococcus aureus [23] = assay: Antibacterial activity against methicillin-resistant Staphylococcus aureus 1 measured after overnight incubation by broth double-dilution method; assay type: functional; how it was run: as §1
Staphylococcus aureus [24] = assay: Antibacterial activity against methicillin-resistant Staphylococcus aureus C7 measured after overnight incubation by broth double-dilution method; assay type: functional; how it was run: as §1
Staphylococcus aureus [25] = assay: Antibacterial activity against methicillin-resistant Staphylococcus aureus S14 measured after overnight incubation by broth double-dilution method; assay type: functional; how it was run: as §1
Enterococcus faecalis [26] = assay: Antibacterial activity against Enterococcus faecalis ATCC 29212 measured after overnight incubation by broth double-dilution method; assay type: functional; how it was run: as §2
Staphylococcus aureus [27] = assay: Antibacterial activity against methicillin-resistant Staphylococcus aureus G1 measured after overnight incubation by broth double-dilution method; assay type: functional; how it was run: as §1
Staphylococcus aureus [28] = assay: Antibacterial activity against methicillin-resistant Staphylococcus aureus BRS3 measured after overnight incubation by broth double-dilution method; assay type: functional; how it was run: as §1
Staphylococcus aureus [29] = assay: Antibacterial activity against methicillin-resistant Staphylococcus aureus 2 measured after overnight incubation by broth double-dilution method; assay type: functional; how it was run: as §1
Staphylococcus aureus [30] = assay: Antibacterial activity against methicillin-resistant Staphylococcus aureus USA100 measured after overnight incubation by broth double-dilution method; assay type: functional; how it was run: as §1
Staphylococcus aureus [31] = assay: Antibacterial activity against methicillin-resistant Staphylococcus aureus C1 measured after overnight incubation by broth double-dilution method; assay type: functional; how it was run: as §1
Staphylococcus aureus [32] = assay: Antibacterial activity against methicillin-sensitive Staphylococcus aureus ATCC 25923 measured after overnight incubation by broth double-dilution method; assay type: functional; how it was run: as §1
Enterococcus faecalis [33] = assay: Antibacterial activity against Enterococcus faecalis ATCC 49533 measured after overnight incubation by broth double-dilution method; assay type: functional; how it was run: as §2
Staphylococcus aureus [34] = assay: Antibacterial activity against methicillin-resistant Staphylococcus aureus C2 measured after overnight incubation by broth double-dilution method; assay type: functional; how it was run: as §1
Staphylococcus aureus [35] = assay: Antibacterial activity against methicillin-resistant Staphylococcus aureus S24 measured after overnight incubation by broth double-dilution method; assay type: functional; how it was run: as §1
Staphylococcus aureus [36] = assay: Bacteriostatic activity against methicillin-resistant Staphylococcus aureus S22 at MIC measured up to 3 to 6 hrs by time kill analysis; assay type: functional
Staphylococcus aureus [37] = assay: Bacteriostatic activity against methicillin-resistant Staphylococcus aureus S22 at 0.5 times MIC measured up to 3 to 6 hrs by time kill analysis; assay type: functional
Staphylococcus aureus [38] = assay: Bacteriostatic activity against methicillin-resistant Staphylococcus aureus S22 at 4 times MIC measured after 24 hrs by time kill analysis; assay type: functional
[39] = test system: Staphylococcus epidermidis RP62A; assay: Inhibition of thioredoxin reductase in Staphylococcus epidermidis ATCC 35984 assessed as induction of ROS production at 1 to 4 times MIC measured after 1 hr by DCFH-DA staining-based fluorescence microscopic analysis
How it was run: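 Untreated cells served as the negative control and 1 mM H2O2 as the positive control. Cells were stained with DCFH-DA (40 µg/mL) and ROS were visualized by fluorescence microscopy.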

Staphylococcus aureus [40] = assay: Antibacterial activity against methicillin-resistant Staphylococcus aureus S22 using 1 10^6CFU/ml measured after overnight incubation by broth double-dilution method; assay type: functional

Row | Compound | MIC (Staphylococcus aureus [1]) [µg/mL] | MIC (Staphylococcus aureus [2]) [µg/mL] | MIC (Listeria monocytogenes) [µg/mL] | MIC (Staphylococcus aureus [3]) [µg/mL] | MIC (Enterococcus faecium) [µg/mL] | MIC (Staphylococcus aureus [5]) [µg/mL] | MIC (Staphylococcus aureus [6]) [µg/mL] | MIC (Staphylococcus aureus [7]) [µg/mL] | MIC (Staphylococcus aureus [8]) [µg/mL] | MIC [10] [µg/mL] | MIC (Staphylococcus aureus [11]) [µg/mL] | MIC (Staphylococcus aureus [12]) [µg/mL] | MIC (Staphylococcus aureus [13]) [µg/mL] | MIC (Staphylococcus aureus [14]) [µg/mL] | MIC (Staphylococcus aureus [15]) [µg/mL] | MIC (Staphylococcus aureus [16]) [µg/mL] | MIC (Staphylococcus aureus [17]) [µg/mL] | MIC (Staphylococcus aureus [18]) [µg/mL] | MIC (Staphylococcus aureus [19]) [µg/mL] | MIC [20] [µg/mL] | other results
1 | COc1cc(OC)cc(-n2sc3ccccc3c2=O)c1 | 2 (≈ 6.96 µM) | 1 (≈ 3.48 µM) | 2 (≈ 6.96 µM) | 0.5 (≈ 1.74 µM) | 3.9 (≈ 13.6 µM) | 2 (≈ 6.96 µM) | ≤ 0.25 | ≤ 0.25 | 0.5 (≈ 1.74 µM) | 0.25 (≈ 0.87 µM) | 2 (≈ 6.96 µM) | 1 (≈ 3.48 µM) | 1 (≈ 3.48 µM) | ≤ 0.25 | 0.5 (≈ 1.74 µM) | 1 (≈ 3.48 µM) | ≤ 0.25 | ≤ 0.25 | 2 (≈ 6.96 µM) | 2 (≈ 6.96 µM) | Activity (Staphylococcus aureus [4]): 40%; Activity [9]: > 20%; MIC (Staphylococcus aureus [21]): 2 µg/mL (≈ 6.96 µM); MIC (Enterococcus): 0.5 µg/mL (≈ 1.74 µM); Activity [22]: 50%; MIC (Staphylococcus aureus [23]): ≤ 0.25 µg/mL; MIC (Staphylococcus aureus [24]): 0.5 µg/mL (≈ 1.74 µM); MIC (Staphylococcus aureus [25]): ≤ 0.25 µg/mL; MIC (Enterococcus faecalis [26]): 2 µg/mL (≈ 6.96 µM); MIC (Staphylococcus aureus [27]): 1 µg/mL (≈ 3.48 µM); MIC (Staphylococcus aureus [28]): 2 µg/mL (≈ 6.96 µM); MIC (Staphylococcus aureus [29]): 1 µg/mL (≈ 3.48 µM); MIC (Staphylococcus aureus [30]): 0.5 µg/mL (≈ 1.74 µM); MIC (Staphylococcus aureus [31]): 0.5 µg/mL (≈ 1.74 µM); MIC (Staphylococcus aureus [32]): 0.5 µg/mL (≈ 1.74 µM); MIC (Enterococcus faecalis [33]): 7.8 µg/mL (≈ 27.1 µM); MIC (Staphylococcus aureus [34]): ≤ 0.25 µg/mL; MIC (Staphylococcus aureus [35]): ≤ 0.25 µg/mL
2 | CCCCCCn1sc2ccccc2c1=O | 3.9 (≈ 16.6 µM) | 3.9 (≈ 16.6 µM) | 3.9 (≈ 16.6 µM) | 3.9 (≈ 16.6 µM) | 7.8 (≈ 33.1 µM) | 3.9 (≈ 16.6 µM) | 2 (≈ 8.5 µM) | 2 (≈ 8.5 µM) | 2 (≈ 8.5 µM) | 2 (≈ 8.5 µM) | 7.8 (≈ 33.1 µM) | 3.9 (≈ 16.6 µM) | 3.9 (≈ 16.6 µM) | 3.9 (≈ 16.6 µM) | 7.8 (≈ 33.1 µM) | 7.8 (≈ 33.1 µM) | 3.9 (≈ 16.6 µM) | 2 (≈ 8.5 µM) | 7.8 (≈ 33.1 µM) | 2 (≈ 8.5 µM) | Activity (Staphylococcus aureus [36]): Active; Activity (Staphylococcus aureus [37]): Active; Activity (Staphylococcus aureus [38]): Active; Activity [39]: Active; MIC (Staphylococcus aureus [21]): 3.9 µg/mL (≈ 16.6 µM); MIC (Enterococcus): 2 µg/mL (≈ 8.5 µM); MIC (Staphylococcus aureus [23]): 2 µg/mL (≈ 8.5 µM); MIC (Staphylococcus aureus [24]): 3.9 µg/mL (≈ 16.6 µM); MIC (Staphylococcus aureus [25]): ≤ 0.25 µg/mL; MIC (Enterococcus faecalis [26]): > 125 µg/mL; MIC (Staphylococcus aureus [27]): 0.5 µg/mL (≈ 2.12 µM); MIC (Staphylococcus aureus [28]): 3.9 µg/mL (≈ 16.6 µM); Activity (Staphylococcus aureus [40]): Active; MIC (Staphylococcus aureus [29]): 3.9 µg/mL (≈ 16.6 µM); MIC (Staphylococcus aureus [30]): 7.8 µg/mL (≈ 33.1 µM); MIC (Staphylococcus aureus [31]): 3.9 µg/mL (≈ 16.6 µM); MIC (Staphylococcus aureus [32]): 3.9 µg/mL (≈ 16.6 µM); MIC (Enterococcus faecalis [33]): > 125 µg/mL; MIC (Staphylococcus aureus [34]): 3.9 µg/mL (≈ 16.6 µM); MIC (Staphylococcus aureus [35]): 3.9 µg/mL (≈ 16.6 µM)
